ChEMBL document CHEMBL1153892 (Bioorg Med Chem, 2009)
Activity calls are given as the source filed them. The rule behind the calls is not given here.

How the values were obtained:
A2780 [1] = experiment: Antiproliferative activity against human A2780 cells after 2 days by alamar-blue assay; format: functional, cell-based; settings: A2780, 48 h
[2] = target: T1, Dual specificity protein phosphatase 1 (Mus musculus, UniProt P28563); experiment: Inhibition of histidine-tagged mouse MKP1 catalytic domain expressed in […]
T1 sequence (P28563 whole entry): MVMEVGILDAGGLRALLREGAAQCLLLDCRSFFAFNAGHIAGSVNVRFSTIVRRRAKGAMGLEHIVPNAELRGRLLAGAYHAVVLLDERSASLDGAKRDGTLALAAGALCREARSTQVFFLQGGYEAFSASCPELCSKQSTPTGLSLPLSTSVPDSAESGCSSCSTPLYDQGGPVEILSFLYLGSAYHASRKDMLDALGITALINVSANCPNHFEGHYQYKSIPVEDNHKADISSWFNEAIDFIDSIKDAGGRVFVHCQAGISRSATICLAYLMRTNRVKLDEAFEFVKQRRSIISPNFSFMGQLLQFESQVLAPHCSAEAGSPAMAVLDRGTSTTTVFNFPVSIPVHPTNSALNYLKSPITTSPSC

[3] = target: T2, M-phase inducer phosphatase 2 (Homo sapiens, UniProt P30305); experiment: Inhibition of histidine-tagged human recombinant Cdc25B catalytic domain expressed in Escherichia coli
T2 sequence (P30305 whole entry): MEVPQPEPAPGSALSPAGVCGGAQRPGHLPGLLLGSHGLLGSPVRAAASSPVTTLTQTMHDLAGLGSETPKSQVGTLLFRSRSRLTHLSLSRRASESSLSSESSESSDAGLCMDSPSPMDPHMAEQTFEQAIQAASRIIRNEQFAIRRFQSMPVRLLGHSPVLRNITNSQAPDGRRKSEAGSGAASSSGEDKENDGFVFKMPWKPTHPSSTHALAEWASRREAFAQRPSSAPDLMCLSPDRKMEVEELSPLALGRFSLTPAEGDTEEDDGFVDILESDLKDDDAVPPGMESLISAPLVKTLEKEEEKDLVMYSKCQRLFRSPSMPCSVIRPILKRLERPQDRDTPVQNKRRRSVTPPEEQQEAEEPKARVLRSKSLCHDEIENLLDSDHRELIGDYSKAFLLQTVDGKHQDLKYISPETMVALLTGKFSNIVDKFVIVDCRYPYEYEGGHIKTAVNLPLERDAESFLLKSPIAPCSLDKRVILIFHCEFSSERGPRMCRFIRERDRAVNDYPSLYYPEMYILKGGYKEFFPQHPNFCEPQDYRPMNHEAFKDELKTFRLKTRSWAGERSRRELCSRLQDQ

[4] = target: T3, Dual specificity protein phosphatase 6 (Rattus norvegicus, UniProt Q64346); experiment: Inhibition of histidine-tagged rat recombinant MKP3 catalytic domain expressed in Escherichia coli BL21(DE3)
T3 sequence (Q64346 whole entry): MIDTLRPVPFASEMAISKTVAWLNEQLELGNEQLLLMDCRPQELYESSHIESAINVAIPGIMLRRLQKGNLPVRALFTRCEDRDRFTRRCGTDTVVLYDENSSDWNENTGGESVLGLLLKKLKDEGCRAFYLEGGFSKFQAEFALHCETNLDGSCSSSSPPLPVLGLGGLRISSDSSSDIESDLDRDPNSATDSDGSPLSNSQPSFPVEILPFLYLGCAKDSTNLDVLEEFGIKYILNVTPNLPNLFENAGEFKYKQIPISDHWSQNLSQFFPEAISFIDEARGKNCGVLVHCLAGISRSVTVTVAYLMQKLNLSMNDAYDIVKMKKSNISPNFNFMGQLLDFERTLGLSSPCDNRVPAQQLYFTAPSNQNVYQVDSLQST
Summary of the method: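 Recombinant MKP-3 was expressed from a bacterial plasmid. Phosphatase activity was read from O-methyl fluorescein phosphate hydrolysis in a 25 μL final mixture, incubated 20 or 60 min at ambient temperature. Product fluorescence was read at excitation 485 nm and emission 530 nm. IC50 came from at least six inhibitor concentrations.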

A2780 [5] = experiment: Antiproliferative activity against human A2780 cells assessed as growth inhibition after 2 days by microscopic analysis; format: functional, cell-based
[6] = target: T2, M-phase inducer phosphatase 2; experiment: Inhibition of histidine-tagged full length human Cdc25B expressed in Escherichia coli
Summary of the method: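 His6-tagged full-length enzyme purified from E. coli on Ni-NTA resin. Substrate is O-methyl fluorescein phosphate. Buffer is 30 mM Tris pH 8.5, 75 mM NaCl, 1 mM EDTA, 0.033% BSA and 1 mM DTT (final). Incubation runs 20 or 60 min at ambient temperature. Fluorescence is read at ex 485 / em 530 nm. IC50 comes from at least six concentrations.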

SMILES	IC50 (A2780 [1]) [µM]	IC50 [2] [µM]	IC50 [3] [µM]	IC50 [4] [µM]	Activity (A2780 [5])	IC50 [6] [µM]
CCOC1=CC(=O)C(=O)c2ccccc21	0.37	0.82	0.27	1.35		
O=C1C2=C(C(=O)c3ccccc31)S(=O)(=O)CCN2	4.3	17.8	0.94	42.6		
CC1=C(NCCO)C(=O)c2ccccc2C1=O		> 50	> 50	> 50	Active	
O=C1C=CC(=O)C=C1 [BENZOQUINONE]	7.8	> 50	> 50	> 50		
O=C1C=CC(=O)c2c(O)cccc21 [JUGLONE]	1.4	13	1.98	12.4		
O=C1C=CC(=O)c2ccccc21 [NAPHTHOQUINONE]	2.3	8.45	2.76	19.8		
O=C1C=CC(=O)c2cc3c(cc21)CCCC3		21.8	9.53	> 50		
O=C1C2=C(C(=O)c3cc4c(cc31)CCCC4)S(=O)(=O)CCN2		38.7	2.3	> 50		
C[C@@]12CCCc3coc(c31)C(=O)c1cc3c(cc12)C(=O)C1=C(NCCS1(=O)=O)C3=O [ADOCIAQUINONE B]		1.1	0.11	1.53		0.08
CC1=CC(=O)c2ccccc2C1=O [MENADIONE]	2.6	24	3.38	20.5		
O=C1c2ccccc2C(=O)c2ccccc21 [ANTHRAQUINONE]		> 50	9.51	> 50		
O=C1C2=C(C(=O)c3c(O)cccc31)S(=O)(=O)CCN2	2.1	33.8	0.88	> 50		
O=C1C=C(NCCO)C(=O)c2ccccc21	64	> 50	> 50	> 50		
O=C1C=CC(=O)c2c(O)ccc(O)c21 [NAPHTHAZALIN]		9.37	1	6.9		
O=C1c2cc3c(cc2C(=O)C2OC12)CCCC3 (stereo not given)		> 50	22.3	49.9		
